Ecoli rRNA inh: reduced GFP signal of wild-type E. coli, primary screen, bacterial rRNA inhibitor project, GFP/RFP fluorescence, OD600, single point; E. coli WT GFP vs humanized-ribosome RFP mutants, 24 h; active compounds read low; DMSO median 0, no signal -100; AID 720706, 2013; 350,000 tested, 1.6% active; GFP signal change (wild-type ribosome), % (no concentration beside the values);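 active = significant combined selectivity score with lowered wild-type GFP, culture density cut under 30%, mutant RFP and density less affected; inactive = any of these conditions unmet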
S100A4 MyoIIA: inhibitors of S100A4-myosin IIA peptide binding, primary screen, biochemical, fluorescence polarization, TAMRA-MyoIIA peptide; 360,000 tested, 0.14% active; inhibition, % at 10.7 µM; Protein S100-A4 (Homo sapiens), P26447;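 active = mean inhibition of at least 70% across replicates, with every replicate also reaching that level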
Target sequence (P26447 whole entry, looked up): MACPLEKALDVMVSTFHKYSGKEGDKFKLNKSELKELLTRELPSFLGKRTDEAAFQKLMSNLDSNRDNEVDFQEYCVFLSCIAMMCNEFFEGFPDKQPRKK
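Assay system: human S100A4 monomer with TAMRA-labelled myosin IIA peptide / Buffer or medium: Calcium-containing HEPES buffer, pH 7.2 / Reagent: TAMRA-labelled myosin IIA heavy-chain peptide probe, 5 nM / Compound: one dose per compound / Timing: polarization read 5 min after assay mix addition, stable 5–60 min / Benchmarks: neutral control DMSO, positive control TFP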
F508del corr: F508del CFTR correction, initial screen, CFBE line, single point. 350,000 tested, 0.36% active. activity (quench increase), % at 7.58 µM. CFBE cells, YFP halide quenching; stimulated with forskolin plus potentiator P3; % fluorescence drop versus neutral controls;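 active = mean added fluorescence quench of at least 8% versus neutral control, with both replicates also reaching 8%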;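 also: cells transiently co-express mutant CFTR-F508del with the halide-sensitive YFP; corrector assay measuring rescue of mutant channel to the surface after 24 h compound exposure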
SIRT5 block: SIRT5 desuccinylase inhibitors, primary screen, biochemical, fluorescence imaging, single point, set 5. Purified SirT5, succinyl-peptide AMC, trypsin-coupled fluorescence. 330,000 tested, 1.1% active. inhibition, % at 15 µM. NAD-dependent protein deacylase sirtuin-5, mitochondrial (Homo sapiens), Q9NXA8. AID 652115, 2013; in the data active = inhibition above about 15%
Target sequence (Q9NXA8 whole entry, looked up): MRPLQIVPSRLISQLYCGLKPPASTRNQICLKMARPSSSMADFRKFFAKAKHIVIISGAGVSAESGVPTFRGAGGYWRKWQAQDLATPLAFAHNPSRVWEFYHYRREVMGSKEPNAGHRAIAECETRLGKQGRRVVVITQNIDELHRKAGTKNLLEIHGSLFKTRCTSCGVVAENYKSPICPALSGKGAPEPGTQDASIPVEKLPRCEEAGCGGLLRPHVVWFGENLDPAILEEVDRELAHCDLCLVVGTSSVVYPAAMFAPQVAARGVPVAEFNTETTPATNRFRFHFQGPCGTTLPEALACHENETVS
ERAP1 inh: human ERAP1 aminopeptidase inhibitors, primary screen, biochemical, single point, plate reader | inhibition, % at 10.7 µM | recombinant ERAP1, Leu-AMC fluorescence, 60 min | 340,000 tested, 0.15% active | AID 652197, 2013;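 active = mean replicate inhibition of at least 30%, or all replicates individually reaching that 30% level; inactive = mean below 30% and not every replicate reaching it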;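 also: 0% = neutral control wells and 100% = L-leucinethiol positive control wells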
Starred values were filed as active, the others as inactive; . = not tested or not shown; ! = not confirmed by another sample. A selection: hits, their analogues and other compounds. The true share with any hit is near 3.1%.

SMILES | Ecoli rRNA inh | S100A4 MyoIIA | F508del corr | SIRT5 block | ERAP1 inh
CCc1ccc(-c2cc(C(=O)N/N=C/c3ccccn3)[nH]n2)cc1 | -25* | 1 | -4 | 0 | 2
COc1ccc(S(=O)(=O)Nc2ccc3c(c2)C(=O)N([C@@H](C)CO)C[C@@H](C)[C@@H](CN(C)C(=O)Nc2ccc(F)cc2)OCCCC[C@H](C)O3)cc1 | -4 | 12 | 1 | 10 | 0
CC(=O)c1c[nH]c2ccc(C)cc2c1=O | . | -13 | . | . | .
C/C=C/c1ccc([C@@H]2[C@H](CO)N(CC3CC3)C23CN(S(=O)(=O)CC)C3)cc1 | -2 | -39 | -4 | 23* | -2
C[C@@H]1CCCCO[C@H](CN(C)Cc2ccc(C(F)(F)F)cc2)[C@H](C)CN([C@H](C)CO)C(=O)c2cc(NS(=O)(=O)c3ccc(Cl)cc3)ccc2O1 | 2 | -18 | 3 | 14 | 4
COc1ccc(C2/C=C\CN(S(=O)(=O)c3cccc4cccnc34)CC(=O)N2Cc2ccc(F)cc2)cc1 (stereo unspecified) | 4 | 91* | 3 | . | .
Cc1cc(C)n(CCC(=O)N2c3ccccc3CC2C)n1 (stereo unspecified) | -1 | 5 | -1 | 17* | 8
O=C1c2cccc([N+](=O)[O-])c2C(=O)N1c1ccccc1 | 4 | 4 | . | 1 | -2
C[C@H](CO)N1C[C@H](C)[C@H](CN(C)C(=O)Nc2ccc(F)cc2)OCCCC[C@H](C)Oc2ccc(NS(C)(=O)=O)cc2C1=O | -1 | -5 | 1 | -1 | -1
Cc1cc(=O)oc2c(CN3CCCCC3)c(O)ccc12 | 7 | -3 | 0 | -127 | 46*
CCCc1cc2c(cc1NC(=O)Cc1ccccc1)OCO2 | -2 | -1 | -3 | -3 | -6
CCN(C(=O)COC(=O)c1cc(-c2cccs2)nc2ccccc12)C1CCS(=O)(=O)C1 (stereo unspecified) | -23* | -1 | 1 | -7 | -5
C[C@@H]1CN([C@H](C)CO)S(=O)(=O)c2ccc(C#Cc3cccc(F)c3)cc2O[C@@H]1CN(C)CC1CC1 | -13 | 9 | -1 | 15* | -1
O=c1c(C/C=C/c2ccccc2)c(O)ccn1Cc1ccc(Cl)cc1Cl | -19 | 0 | -2 | -2 | -1
Cc1cccc(NC(=S)NNC(=O)c2cccc([N+](=O)[O-])c2)c1 | -11 | -2 | 5 | -2 | 0
CCCCC(=O)OCC(=O)C1(O)Cc2c(O)c3c(c(O)c2C(OC2CC(NC(=O)C(F)(F)F)C(O)C(C)O2)C1)C(=O)c1c(OC)cccc1C3=O (stereo unspecified) | -6 | 34 | 3 | -3 | -3
Cc1ccccc1-c1cnc2c(c1)C(=O)N([C@H](C)CO)C[C@@H](C)[C@@H](CN(C)C(=O)CN(C)C)O2 | 7 | 18 | -5 | 0 | 0
FC(F)(F)c1cccc(NC(=S)Nc2cccc(NC(=S)Nc3cccc(C(F)(F)F)c3)n2)c1 | -46* | -4 | 1 | -2 | 0
C[C@@H]1CN([C@@H](C)CO)C(=O)c2c(c3ccccc3n2C)-c2ccccc2CO[C@H]1CN(C)C(=O)Nc1ccc(-c2ccccc2)cc1 | 3 | 2 | 1 | -4 | 3
CC#CCOCC1CNC(=O)O1 (stereo unspecified) | . | -6 | 18* | -5 | 1
Cc1ccc(-c2cc(=O)c3cc(F)ccc3[nH]2)cc1 | 7 | -4 | 3 | -1 | 2
COc1cccc(C(=O)N[C@H](C(=O)N2CCC[C@H]2C(=O)NCCc2ccccc2Cl)c2ccccc2)c1 | -34* | 28 | -4 | 2 | 3
CCS(=O)(=O)NCC[C@H]1CC[C@H](NC(=O)C2CCOCC2)[C@H](CO)O1 | -1 | 4 | 0 | -6 | -2
C[C@@H]1CCCCO[C@H](CN(C)C(=O)Nc2cccc3ccccc23)[C@@H](C)CN([C@H](C)CO)C(=O)c2cc(N(C)C)ccc2O1 | 4 | -6 | -1 | 27*! | 1
C[C@@H]1CN([C@@H](C)CO)C(=O)c2cc(NC(=O)Nc3ccc(C(F)(F)F)cc3)ccc2O[C@H]1CN(C)S(=O)(=O)c1cccs1 | -1 | . | -3 | . | .
SMILES | Ecoli rRNA inh | S100A4 MyoIIA | F508del corr | SIRT5 block | ERAP1 inh
N#CC12COC3(CCCCC3C1(C#N)C#N)OC2=N (stereo unspecified) | 17 | 79* | 3 | 2 | 12
C[C@H]1CN([C@@H](C)CO)S(=O)(=O)c2ccc(C#Cc3ccc(F)cc3)cc2O[C@@H]1CN(C)S(=O)(=O)c1ccc(F)cc1 | -2 | -1 | 0 | 24* | -2
Cn1cnc(S(=O)(=O)N2CC[C@@H]3[C@H]2c2cc(-c4cccc(F)c4)ccc2N[C@@H]3CO)c1 | -7 | 0 | 1 | -5 | -2
COc1ccc(-c2cc(C(F)(F)F)nc(N)n2)cc1 | 7 | -4 | 1 | -1 | 0
CCCC(=O)Nc1ccc2c(c1)OC[C@@H](C)N(CC1CCOCC1)C[C@@H](C)[C@@H](OC)CN(C)C2=O | 3 | 9 | -5 | 6 | 4
O=C(CN1CCN(S(=O)(=O)c2ccc(Cl)c(Cl)c2)CC1)N1CCCC1 | -1 | -1 | 11* | -3 | -1
CC(=O)Nc1nc(=O)c2ccccc2s1 | 2 | 1 | -1 | -1 | 33*
NS(=O)(=O)c1ccc(-n2ncc3c(=O)[nH]c(SCC(=O)Nc4nccs4)nc32)cc1 | 1 | -4 | 8.1* | 2 | 7
CSc1ccccc1OCc1cc(C(=O)N2CCC(c3ccncc3)CC2)no1 | -41* | 0 | 0 | -1 | 2
COc1ccc(OC)c(-c2cc(-c3cccnc3)nc(N)c2C#N)c1 | 4 | 2 | 9.0* | -2 | .
CCC(=O)Nc1ccc(NC(=S)NC(=O)/C=C/c2ccco2)cc1 | -2 | 2 | -1 | 1 | 3
COc1ccc(S(=O)(=O)N(C)C[C@H]2OCCCC[C@H](C)Oc3ccc(NS(=O)(=O)c4ccc(Cl)cc4)cc3C(=O)N([C@@H](C)CO)C[C@H]2C)cc1 | -2 | -6 | -1 | 17* | .
C[C@@H]1CCCCO[C@@H](CN(C)Cc2ccncc2)[C@H](C)CN([C@@H](C)CO)C(=O)c2cc(NC(=O)NC3CCCCC3)ccc2O1 | -5 | -11 | 1 | -2 | -3
C[C@H]1CN([C@@H](C)CO)C(=O)Cc2cc(NS(=O)(=O)c3cn(C)cn3)ccc2O[C@H]1CN(C)C(=O)Nc1cccc2ccccc12 | 3 | 7 | 1 | -3 | 1
COc1cccc(S(=O)(=O)N2C[C@@H]3N[C@H](C2)C3c2ccc(-c3ccccc3F)cc2)c1 (stereo partly specified) | 0 | . | 10*! | . | .
Cc1noc(C)c1NC(=O)N(C)C[C@@H]1OCCCC[C@H](C)Oc2ccc(NS(C)(=O)=O)cc2C(=O)N([C@@H](C)CO)C[C@@H]1C | 3 | . | 0 | . | .
Cc1cc(C)c2cccc(N)c2n1 | -23* | -15 | 1 | -3 | -2
